Experiment [1] can be described thus: Neuroprotective activity in Wistar rat hippocampi primary neuronal cells assessed as protection against serum-deprivation induced cell death at 10 uM after 24 hrs by MTT assay. It counts as functional, Hippocampus, Primary neuron. The gist of the method:
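Mixed neuron-glia cultures from E18 Wistar rat hippocampi (Neurobasal plus 10% FCS), used at 11 days in vitro. Medium replaced by saline to withdraw serum; cells held 24 h with compound. Cell survival measured by MTT reduction, expressed as % protection.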
A general note: Tetrazolium assays rely on reduction of a dye to a coloured formazan, in cell work by metabolically active cells.

In experiment [2] the target is 5-hydroxytryptamine receptor 2A (Rattus norvegicus, UniProt P14842). The experiment in a line: Displacement of [3H]ketanserin from 5HT2A receptor in Sprague-Dawley albinus rat frontal cortex membranes after 15 mins. It counts as cell membranes, Membrane. The gist of the method: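 Rat frontal cortex membranes (male Sprague–Dawley, 180–200 g). Nonspecific binding was set with 1 μM cinanserin.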
(In general: In a radioligand displacement assay an active substance lowers the binding of a labelled ligand.)

The target in a further experiment is D(2) dopamine receptor (Rattus norvegicus, UniProt P61169). The experiment in a line: Displacement of [3H]spiperone from dopamine D2 receptor in Sprague-Dawley albinus rat striatal membranes after 15 mins. Format: cell membranes, Membrane.
Experiment [3] has as its target T1, 5-hydroxytryptamine receptor 3A (Rattus norvegicus, UniProt P35563).
T1 sequence (P35563 whole entry): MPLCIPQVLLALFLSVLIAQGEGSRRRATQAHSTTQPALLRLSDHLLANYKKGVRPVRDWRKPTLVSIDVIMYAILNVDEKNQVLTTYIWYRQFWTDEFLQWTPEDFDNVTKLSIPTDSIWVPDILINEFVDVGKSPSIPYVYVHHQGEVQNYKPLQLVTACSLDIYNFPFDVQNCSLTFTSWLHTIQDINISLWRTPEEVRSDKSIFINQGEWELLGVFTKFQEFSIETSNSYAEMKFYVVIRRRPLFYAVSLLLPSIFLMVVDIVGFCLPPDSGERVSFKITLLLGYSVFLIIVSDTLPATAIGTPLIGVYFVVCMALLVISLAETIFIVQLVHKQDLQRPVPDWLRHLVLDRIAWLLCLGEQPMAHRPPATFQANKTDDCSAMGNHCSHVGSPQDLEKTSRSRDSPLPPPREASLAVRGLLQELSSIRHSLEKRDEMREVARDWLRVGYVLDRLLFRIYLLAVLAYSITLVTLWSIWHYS
The experiment is described as follows: Displacement of [3H]-LY278584 from 5HT3 receptor in Sprague-Dawley albinus rat cerebral cortex membranes after 30 mins. Format: cell membranes, Membrane.

Experiment [4] is described as follows: Neuroprotective activity in Wistar rat hippocampi primary neuronal cells assessed as protection against oxygen-glucose deprivation induced cell death at 10 uM after 18 hrs by MTT assay. Format: functional, Hippocampus, Primary neuron.
The target in experiment [5] is 5-hydroxytryptamine receptor 7 (Rattus norvegicus, UniProt P32305). The experiment in a line: Displacement of [3H]-5-CT from 5HT7 receptor in Sprague-Dawley albinus rat hyphalamic membranes after 120 mins. Format: cell membranes, Membrane.
The target in experiment [6] is T2, 5-hydroxytryptamine receptor 1A (Homo sapiens) (UniProt P08908).
T2 sequence (whole entry): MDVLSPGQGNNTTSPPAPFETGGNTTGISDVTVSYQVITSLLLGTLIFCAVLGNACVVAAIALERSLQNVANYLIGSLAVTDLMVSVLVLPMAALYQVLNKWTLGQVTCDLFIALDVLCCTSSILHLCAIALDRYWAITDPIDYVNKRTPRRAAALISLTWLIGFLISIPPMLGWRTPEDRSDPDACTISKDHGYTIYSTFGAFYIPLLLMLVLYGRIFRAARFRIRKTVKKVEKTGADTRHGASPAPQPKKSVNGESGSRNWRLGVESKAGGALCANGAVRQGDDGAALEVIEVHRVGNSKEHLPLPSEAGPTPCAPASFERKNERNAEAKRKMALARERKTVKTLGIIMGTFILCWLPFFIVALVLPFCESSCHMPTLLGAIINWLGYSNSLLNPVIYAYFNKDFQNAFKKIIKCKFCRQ
The experiment in a line: Agonist activity at human 5HT1A receptor expressed in human HeLa cells assessed as inhibition of forskolin-stimulated cAMP production pretreated 20 mins before forskolin challenge measured after 2 hrs by RIA relative to control. It counts as functional, cell-based. A general note: Changes in cAMP serve as a functional read-out for many G protein-coupled receptors.

In experiment [7] the target is T3, 5-hydroxytryptamine receptor 1A (Rattus norvegicus, UniProt P19327).
T3 sequence (P19327 whole entry): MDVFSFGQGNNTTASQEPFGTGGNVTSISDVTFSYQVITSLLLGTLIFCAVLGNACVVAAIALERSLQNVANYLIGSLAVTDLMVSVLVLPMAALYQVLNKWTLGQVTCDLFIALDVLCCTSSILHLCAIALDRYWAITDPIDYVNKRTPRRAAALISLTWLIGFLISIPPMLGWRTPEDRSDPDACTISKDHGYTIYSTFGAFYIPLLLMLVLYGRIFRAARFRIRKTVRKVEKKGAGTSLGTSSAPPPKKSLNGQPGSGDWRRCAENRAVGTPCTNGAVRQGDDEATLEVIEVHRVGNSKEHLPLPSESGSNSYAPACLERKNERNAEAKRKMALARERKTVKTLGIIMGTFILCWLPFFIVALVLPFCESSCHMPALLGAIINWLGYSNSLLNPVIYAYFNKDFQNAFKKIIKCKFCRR
The experiment in a line: Displacement of [3H]-8-OH-DPAT from 5-HT1A receptor in Sprague-Dawley albinus rat cerebral cortex membranes after 15 mins. It counts as cell membranes, Membrane.

The target of experiment [8] is T4, 5-hydroxytryptamine receptor 1A (Homo sapiens, UniProt P08908).
T4 sequence (P08908 whole entry): T2 sequence (whole entry)
The experiment in a line: Agonist activity at human 5HT1A receptor expressed in human HeLa cells assessed as inhibition of forskolin-stimulated cAMP production […] measured after 2 hrs by RIA. Format: functional, cell-based. The gist of the method: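 HeLa cells stably expressing the h5-HT1AR, grown in DMEM with 2 mM glutamine, 1 mM pyruvate and 10% heat-inactivated FCS, and used after 2–3 days at about 7.5 × 10^4 cells/well. After a PBS wash, cells were incubated 10 min in PBS with 0.5 mM isobutylmethylxanthine and 10 μM forskolin, with or without compound. The reaction was stopped with ice-cold ethanol, extracted 2 h and lyophilized; cAMP was measured by RIA.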

Experiment [9] addresses 5-hydroxytryptamine receptor 4 (Rattus norvegicus, UniProt Q62758). The experiment is described as follows: Displacement of [3H]GR113808 from 5HT4 receptor in Sprague-Dawley albinus rat striatal membranes after 30 mins by scintillation counting. Format: cell membranes, Membrane.

SMILES strings stand for the structures. Bounds are passed on as bounds.

The Ki is the dissociation constant of the complex between target and ligand, obtained from inhibition or displacement. Higher therefore signals lower affinity. The Emax is the size of the effect at its maximum, as opposed to the concentration needed. Usually EC50 stands for the concentration giving half of the maximal effect.

Chain of 5-hydroxytryptamine receptor 2A (P14842 whole entry): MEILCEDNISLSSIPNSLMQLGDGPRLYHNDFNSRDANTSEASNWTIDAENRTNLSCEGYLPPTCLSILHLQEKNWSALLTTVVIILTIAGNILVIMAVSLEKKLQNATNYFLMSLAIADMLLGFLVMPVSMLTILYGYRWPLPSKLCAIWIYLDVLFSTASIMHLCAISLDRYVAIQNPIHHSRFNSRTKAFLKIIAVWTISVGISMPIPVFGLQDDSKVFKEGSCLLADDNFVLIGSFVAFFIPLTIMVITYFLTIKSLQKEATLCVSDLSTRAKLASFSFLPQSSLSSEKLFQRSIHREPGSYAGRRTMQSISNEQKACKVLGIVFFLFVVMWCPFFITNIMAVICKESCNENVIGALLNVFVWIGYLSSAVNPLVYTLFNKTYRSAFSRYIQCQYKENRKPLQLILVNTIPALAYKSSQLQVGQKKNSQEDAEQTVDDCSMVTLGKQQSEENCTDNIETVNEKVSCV
Chain of D(2) dopamine receptor (P61169 whole entry): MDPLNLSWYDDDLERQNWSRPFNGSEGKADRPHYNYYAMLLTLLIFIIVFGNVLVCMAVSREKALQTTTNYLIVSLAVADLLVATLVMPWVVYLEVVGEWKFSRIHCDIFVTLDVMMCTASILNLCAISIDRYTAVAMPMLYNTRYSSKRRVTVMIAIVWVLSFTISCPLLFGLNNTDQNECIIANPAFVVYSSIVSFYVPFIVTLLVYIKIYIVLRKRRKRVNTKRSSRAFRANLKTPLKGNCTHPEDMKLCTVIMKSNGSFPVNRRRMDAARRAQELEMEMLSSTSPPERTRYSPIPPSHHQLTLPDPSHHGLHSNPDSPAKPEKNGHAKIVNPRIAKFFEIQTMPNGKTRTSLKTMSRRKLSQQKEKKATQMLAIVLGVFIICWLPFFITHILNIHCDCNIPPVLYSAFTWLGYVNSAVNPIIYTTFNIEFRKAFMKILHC
Chain of 5-hydroxytryptamine receptor 7 (P32305 whole entry): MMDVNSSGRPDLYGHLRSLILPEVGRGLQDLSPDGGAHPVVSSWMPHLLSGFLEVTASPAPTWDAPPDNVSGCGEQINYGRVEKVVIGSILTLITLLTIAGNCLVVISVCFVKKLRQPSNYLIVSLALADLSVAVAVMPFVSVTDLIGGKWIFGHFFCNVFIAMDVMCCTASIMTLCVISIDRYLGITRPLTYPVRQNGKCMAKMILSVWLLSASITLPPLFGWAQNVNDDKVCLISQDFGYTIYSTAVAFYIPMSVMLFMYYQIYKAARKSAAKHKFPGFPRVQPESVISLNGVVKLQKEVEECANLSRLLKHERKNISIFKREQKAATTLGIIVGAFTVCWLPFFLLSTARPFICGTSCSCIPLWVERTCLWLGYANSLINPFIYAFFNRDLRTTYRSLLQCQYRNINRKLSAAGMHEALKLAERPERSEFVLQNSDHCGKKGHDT
Chain of 5-hydroxytryptamine receptor 4 (Q62758 whole entry): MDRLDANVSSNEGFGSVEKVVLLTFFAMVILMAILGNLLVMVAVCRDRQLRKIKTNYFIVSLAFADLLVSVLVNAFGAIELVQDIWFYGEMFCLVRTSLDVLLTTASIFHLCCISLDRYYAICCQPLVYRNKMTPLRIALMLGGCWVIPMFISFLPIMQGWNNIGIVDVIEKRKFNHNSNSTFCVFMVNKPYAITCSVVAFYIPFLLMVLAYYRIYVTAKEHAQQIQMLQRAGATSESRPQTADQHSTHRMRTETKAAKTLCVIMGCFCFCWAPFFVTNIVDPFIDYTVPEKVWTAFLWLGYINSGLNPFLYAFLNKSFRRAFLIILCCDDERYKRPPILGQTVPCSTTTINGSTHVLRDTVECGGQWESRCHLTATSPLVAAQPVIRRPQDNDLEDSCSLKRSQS

On to `Cl.O=C1C2CCCN2C(=O)CN1CCCCNCC1CCc2ccccc2O1` (stereo not given), for which the Activity in experiment [1] came out at 13%; in [4], 66%. The Ki in experiment [2] is more than 1000 nM; on D(2) dopamine receptor it was more than 1000 nM; in [3], more than 1000 nM; in experiment [5], 418 nM; in [7], 21 nM; in experiment [9] it was more than 1000 nM. In addition, the Emax in experiment [6] was found to be 87.6%. The concentration giving a half-maximal response (EC50) in experiment [8] stood at 123 nM.

Source of the values: ChEMBL document CHEMBL1926607 (J Med Chem, 2011).
